According to ChEMBL document CHEMBL4665651, “Design, synthesis, and biological evaluation of some novel 4-aminoquinazolines as Pan-PI3K inhibitors” (Bioorg Med Chem, 2019):
Active and inactive are the calls of the source. No cut-off for these calls is given here.

Legend:
MCF7 [1] = experiment: Inhibition of PI3K in human MCF7 cells assessed as decrease in p-Akt/Akt ratio at 0.1 to 10 uM by Western blot analysis; conditions: dose microM 0.1-10
[2] = target: Phosphatidylinositol 4,5-bisphosphate 3-kinase catalytic subunit alpha isoform (Homo sapiens, UniProt P42336); experiment: Inhibition of PI3Kalpha (unknown origin) using lipid as substrate incubated for 15 mins followed by substrate addition and measured after 60 mins ADPGloTM reagent based assay
Sequence of Phosphatidylinositol 4,5-bisphosphate 3-kinase catalytic subunit alpha isoform (P42336 whole entry, canonical isoform): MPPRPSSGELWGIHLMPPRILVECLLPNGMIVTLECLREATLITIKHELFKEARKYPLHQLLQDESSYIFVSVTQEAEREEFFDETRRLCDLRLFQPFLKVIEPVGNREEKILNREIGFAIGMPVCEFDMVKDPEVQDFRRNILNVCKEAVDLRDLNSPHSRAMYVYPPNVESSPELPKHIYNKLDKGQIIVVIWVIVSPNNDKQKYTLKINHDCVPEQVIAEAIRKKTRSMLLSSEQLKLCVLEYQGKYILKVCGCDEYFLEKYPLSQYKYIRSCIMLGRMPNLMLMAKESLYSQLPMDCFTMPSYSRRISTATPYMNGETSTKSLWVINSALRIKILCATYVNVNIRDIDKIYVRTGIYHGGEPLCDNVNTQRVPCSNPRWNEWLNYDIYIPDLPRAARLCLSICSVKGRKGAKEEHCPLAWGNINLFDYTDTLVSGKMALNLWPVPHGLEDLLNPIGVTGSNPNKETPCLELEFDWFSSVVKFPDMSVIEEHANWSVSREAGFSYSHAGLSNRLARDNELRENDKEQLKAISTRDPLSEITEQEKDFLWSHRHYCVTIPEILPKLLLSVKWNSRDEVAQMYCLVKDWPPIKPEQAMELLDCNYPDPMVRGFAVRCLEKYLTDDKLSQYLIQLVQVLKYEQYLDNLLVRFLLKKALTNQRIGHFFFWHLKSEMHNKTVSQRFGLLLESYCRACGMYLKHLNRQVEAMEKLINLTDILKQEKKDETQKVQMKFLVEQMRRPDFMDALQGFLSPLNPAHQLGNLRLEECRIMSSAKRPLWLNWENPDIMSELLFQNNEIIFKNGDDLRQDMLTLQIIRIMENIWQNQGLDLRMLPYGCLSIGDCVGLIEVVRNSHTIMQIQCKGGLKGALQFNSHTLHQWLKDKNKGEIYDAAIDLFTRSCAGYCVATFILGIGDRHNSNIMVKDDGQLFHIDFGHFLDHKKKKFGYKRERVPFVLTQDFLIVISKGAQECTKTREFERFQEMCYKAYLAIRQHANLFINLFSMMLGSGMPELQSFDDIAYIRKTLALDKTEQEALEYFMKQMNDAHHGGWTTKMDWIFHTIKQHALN
Procedure, shortened: (§1)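 ADP-Glo luminescent readout of ADP formed. Isoforms tested: p110α/p85α, p110β/p85α, p120γ and p110δ/p85α, each in PI3K reaction buffer with lipid substrate. Enzyme preincubated with compound for 15 min at room temperature. ADP-Glo reagent added for 40 min, then detection reagent for 40 min. IC50 from normalized nonlinear dose–response fit.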

MCF7 [3] = experiment: Induction of apoptosis in human MCF7 cells assessed as viable cells at 0.8 uM incubated for 48 hrs by annexin V-FITC and propidium iodide staining based flow cytometry analysis (reference value: 87.7 %); format: functional; conditions: read-out: Activity
[4] = target: Phosphatidylinositol 4,5-bisphosphate 3-kinase catalytic subunit beta isoform (Homo sapiens, UniProt P42338); experiment: Inhibition of PI3Kbeta (unknown origin) using lipid as substrate incubated for 15 mins followed by substrate addition and measured after 60 mins ADPGloTM reagent based assay
Sequence of Phosphatidylinositol 4,5-bisphosphate 3-kinase catalytic subunit beta isoform (P42338 whole entry, canonical isoform): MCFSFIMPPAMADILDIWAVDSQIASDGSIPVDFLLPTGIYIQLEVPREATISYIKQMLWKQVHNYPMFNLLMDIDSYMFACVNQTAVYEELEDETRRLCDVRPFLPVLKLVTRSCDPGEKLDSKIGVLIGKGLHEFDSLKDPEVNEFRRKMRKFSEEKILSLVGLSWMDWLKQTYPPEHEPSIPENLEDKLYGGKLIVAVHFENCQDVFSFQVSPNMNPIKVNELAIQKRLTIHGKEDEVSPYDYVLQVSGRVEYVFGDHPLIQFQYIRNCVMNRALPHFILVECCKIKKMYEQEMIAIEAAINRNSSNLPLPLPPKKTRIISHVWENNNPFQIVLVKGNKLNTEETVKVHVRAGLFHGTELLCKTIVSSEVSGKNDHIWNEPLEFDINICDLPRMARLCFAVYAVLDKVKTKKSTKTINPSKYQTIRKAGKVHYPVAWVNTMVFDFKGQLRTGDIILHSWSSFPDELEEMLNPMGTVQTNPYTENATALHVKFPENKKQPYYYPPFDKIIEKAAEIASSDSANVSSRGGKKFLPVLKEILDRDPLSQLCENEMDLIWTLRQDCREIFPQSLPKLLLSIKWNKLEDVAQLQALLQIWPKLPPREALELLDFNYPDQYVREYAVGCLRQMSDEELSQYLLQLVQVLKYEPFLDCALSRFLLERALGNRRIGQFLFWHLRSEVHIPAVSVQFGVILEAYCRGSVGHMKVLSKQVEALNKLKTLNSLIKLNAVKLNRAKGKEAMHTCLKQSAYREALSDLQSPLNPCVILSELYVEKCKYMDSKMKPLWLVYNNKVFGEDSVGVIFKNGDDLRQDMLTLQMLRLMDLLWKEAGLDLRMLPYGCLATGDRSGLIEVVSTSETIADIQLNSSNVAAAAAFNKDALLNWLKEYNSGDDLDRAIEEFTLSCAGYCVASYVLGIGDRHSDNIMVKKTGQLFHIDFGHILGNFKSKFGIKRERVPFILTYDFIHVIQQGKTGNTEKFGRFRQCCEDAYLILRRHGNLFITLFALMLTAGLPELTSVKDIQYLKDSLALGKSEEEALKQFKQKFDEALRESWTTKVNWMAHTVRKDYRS
Procedure, shortened: as §1

MCF7 [5] = experiment: Induction of apoptosis in human MCF7 cells assessed as early apoptotic cells at 0.4 uM incubated for 48 hrs by annexin V-FITC and propidium iodide staining based flow cytometry analysis (reference value: 2.7 %); format: functional
MCF7 [6] = experiment: Induction of apoptosis in human MCF7 cells assessed as late apoptotic cells at 0.8 uM incubated for 48 hrs by annexin V-FITC and propidium iodide staining based flow cytometry analysis (reference value: 9.2 %); format: functional
MCF7 [7] = experiment: Inhibition of PI3K in human MCF7 cells assessed as Akt phosphorylation by Western blot analysis; format: cell-based; conditions: dose microM 0.1-10
Procedure, shortened: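 MCF-7 cells treated at 0.1, 1 and 10 μM, then washed in cold PBS and lysed in RIPA buffer with protease and phosphatase inhibitors. Equal protein run on 10% SDS-PAGE and transferred to PVDF. Blots probed for total Akt and phospho-Akt (Ser473), with GAPDH as loading control.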

MCF7 [8] = experiment: Induction of apoptosis in human MCF7 cells assessed as viable cells at 0.4 uM incubated for 48 hrs by annexin V-FITC and propidium iodide staining based flow cytometry analysis (reference value: 87.7 %); format: functional; conditions: read-out: Activity
MCF7 [9] = experiment: Induction of apoptosis in human MCF7 cells assessed as chromatin condensation at 0.2 to 0.8 uM incubated for 48 hrs by Hoechst 33342 staining based fluorescence microscopic analysis; format: functional, cell-based; conditions: dose microM 0.2-0.8, time 48.0 hrs
Procedure, shortened: (§2)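 MCF-7 cells seeded at 2×10⁵ per well in 6-well plates and allowed to settle 12 h. Treated 48 h, with medium-only controls. Stained with Hoechst 33342 for 30 min, washed, and nuclear morphology imaged by fluorescence microscopy.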

MCF7 [10] = experiment: Induction of apoptosis in human MCF7 cells assessed as necrotic cells at 0.2 uM incubated for 48 hrs by annexin V-FITC and propidium iodide staining based flow cytometry analysis (reference value: 0.3 %); format: functional
MCF7 [11] = experiment: Induction of apoptosis in human MCF7 cells assessed as nuclear fragmentation at 0.2 to 0.8 uM incubated for 48 hrs by Hoechst 33342 staining based fluorescence microscopic analysis; format: functional, cell-based; conditions: dose microM 0.2-0.8, time 48.0 hrs
Procedure, shortened: as §2

MCF7 [12] = experiment: Induction of apoptosis in human MCF7 cells assessed as early apoptotic cells at 0.8 uM incubated for 48 hrs by annexin V-FITC and propidium iodide staining based flow cytometry analysis (reference value: 2.7 %); format: functional
A549 = experiment: Antiproliferative activity against human A549 cells assessed as reduction in cell viability incubated for 72 hrs by SRB assay; format: functional, cell-based; conditions: A549, 72 h
Procedure, shortened: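 Cell lines grown at 37 °C in 5% CO₂: A549 in RPMI1640, MCF-7 in DMEM, each with 10% FBS plus penicillin/streptomycin/amphotericin B. Cells exposed to a range of compound concentrations for 72 h, then TCA-fixed and SRB-stained. Growth inhibition = 100 − 100×(OD sample − OD day 0)/(OD negative control − OD day 0). IC50 from non-linear regression of percent growth against concentration.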

MCF7 [13] = experiment: Induction of apoptosis in human MCF7 cells assessed as necrotic cells at 0.8 uM incubated for 48 hrs by annexin V-FITC and propidium iodide staining based flow cytometry analysis (reference value: 0.3 %); format: functional
[14] = target: T1, Phosphatidylinositol 4,5-bisphosphate 3-kinase catalytic subunit delta isoform (Homo sapiens, UniProt O00329); experiment: Inhibition of PI3Kdelta (unknown origin) using lipid as substrate incubated for 15 mins followed by substrate addition and measured after 60 mins ADPGloTM reagent based assay
T1 sequence (O00329 whole entry): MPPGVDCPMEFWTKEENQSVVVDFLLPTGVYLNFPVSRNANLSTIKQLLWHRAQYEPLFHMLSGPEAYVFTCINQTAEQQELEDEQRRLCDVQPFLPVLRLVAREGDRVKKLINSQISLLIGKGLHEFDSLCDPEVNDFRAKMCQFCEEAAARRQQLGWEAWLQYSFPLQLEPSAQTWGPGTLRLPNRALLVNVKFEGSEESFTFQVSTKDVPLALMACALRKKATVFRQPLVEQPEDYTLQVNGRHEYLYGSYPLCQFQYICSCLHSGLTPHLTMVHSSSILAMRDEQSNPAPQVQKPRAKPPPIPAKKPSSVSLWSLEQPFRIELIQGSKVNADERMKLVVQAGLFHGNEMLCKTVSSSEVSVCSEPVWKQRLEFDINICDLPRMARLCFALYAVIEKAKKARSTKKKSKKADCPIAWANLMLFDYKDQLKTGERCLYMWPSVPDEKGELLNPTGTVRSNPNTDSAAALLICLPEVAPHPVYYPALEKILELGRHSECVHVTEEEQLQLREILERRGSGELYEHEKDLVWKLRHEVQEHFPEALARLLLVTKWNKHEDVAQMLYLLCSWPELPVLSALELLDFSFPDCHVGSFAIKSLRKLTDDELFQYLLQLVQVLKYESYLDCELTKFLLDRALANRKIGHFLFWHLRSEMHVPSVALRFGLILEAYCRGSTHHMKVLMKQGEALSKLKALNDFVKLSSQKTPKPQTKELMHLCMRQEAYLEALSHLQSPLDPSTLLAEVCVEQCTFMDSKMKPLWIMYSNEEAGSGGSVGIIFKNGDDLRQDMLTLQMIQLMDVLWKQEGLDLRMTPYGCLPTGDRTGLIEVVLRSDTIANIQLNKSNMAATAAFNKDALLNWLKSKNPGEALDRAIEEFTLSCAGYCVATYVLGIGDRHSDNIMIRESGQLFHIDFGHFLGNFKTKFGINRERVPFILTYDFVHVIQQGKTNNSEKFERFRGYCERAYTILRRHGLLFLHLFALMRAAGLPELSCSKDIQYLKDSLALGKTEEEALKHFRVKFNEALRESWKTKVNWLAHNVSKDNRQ
Procedure, shortened: as §1

MCF7 [15] = experiment: Induction of apoptosis in human MCF7 cells assessed as late apoptotic cells at 0.4 uM incubated for 48 hrs by annexin V-FITC and propidium iodide staining based flow cytometry analysis (reference value: 9.2 %); format: functional

IC50 [2]: 0.2 nM | IC50 [4]: 2.99 nM | IC50 (A549): 3100 nM | IC50 [14]: 0.48 nM
Structure (SMILES): COc1ncc(-c2ccc3ncnc(Nc4cnn(CCO)c4)c3c2)cc1NS(=O)(=O)c1ccc(F)cc1F
inhibition (MCF7 [1]): Active | viability at 0.8 µM (MCF7 [3]): 70.3% | Activity (MCF7 [5]): 3.8% | Activity (MCF7 [6]): 22.7% | inhibition (MCF7 [7]): Dose-dependent effect | viability at 0.4 µM (MCF7 [8]): 70% | Activity (MCF7 [9]): Active | Activity (MCF7 [10]): 2.2% | Activity (MCF7 [11]): Active | Activity (MCF7 [12]): 4.8% | Activity (MCF7 [13]): 2.7% | Activity (MCF7 [15]): 23.6%
